Screens as filed in PubChem BioAssay.
EBV gp42 block: inhibitors of Epstein-Barr virus glycoprotein 42; Q1HVG2; Fluorescence polarization binding assay, mP read-out; inhibition, % (tested at 21.74 µM); 0.42% of 220,000 active; in the data active = inhibition above about 50%
Target sequence (Q1HVG2 whole entry, looked up): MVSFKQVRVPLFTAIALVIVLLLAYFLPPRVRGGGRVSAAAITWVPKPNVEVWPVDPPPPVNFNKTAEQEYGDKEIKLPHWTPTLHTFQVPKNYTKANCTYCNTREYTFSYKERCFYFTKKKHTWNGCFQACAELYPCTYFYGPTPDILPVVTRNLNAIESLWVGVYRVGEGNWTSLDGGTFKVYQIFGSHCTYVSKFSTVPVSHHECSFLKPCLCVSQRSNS
WT yeast gro inh: growth inhibition of WT yeast, mitochondrial fusion screen; 2.1% of 190,000 active; AID 1362; mitochondrial fusion phenotypic screen, WT strain; inhibition, % at 10 µM; in the data active = inhibition above about 58%; tested in S. cerevisiae
MPTP block: blocks calcium-induced mitochondrial swelling; isolated mouse mitochondria, Ca2+ swelling absorbance, 30 min; inhibition, % at 10 µM; 1.4% of 360,000 active;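 active = inhibition of 50% or more, scaled per plate between neutral and stimulator controls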;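 note: 0% = DMSO wells given calcium and 100% = 1 mM EGTA wells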
GRIN3A LBD mod: modulates the human NR3A ligand-binding domain; AID 1259313; NR3A LBD differential scanning fluorimetry, Tm shift; 0% = protein alone, 100% = glycine-bound protein; 2.5% of 340,000 active; Tm shift relative to glycine control, % at 25 µM;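 active = melting temperature shift of at least 10% of the positive control shift, at one fixed dose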
Tb MetRS inh: blocks T. brucei methionyl-tRNA synthetase activity | purified T. brucei MetRS, ATP depletion, Kinase-Glo luminescence | inhibition, % at 11.9 µM | 0.4% of 360,000 active;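 active = inhibition above a per-plate cutoff of the control wells' mean inhibition plus 3 SD, cut at about 5.5% in these data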;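 note: 0% = DMSO wells median and 100% = median of wells with control inhibitor compound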
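Test system – parasite MetRS enzyme · Reagent – substrates ATP, L-methionine and bulk Escherichia coli tRNA · Doses – 11.9 µM compound single dose, 0.9% DMSO · Times – 15 min enzyme-compound preincubation, 2 h reaction, 10 min detection, 25 °C · Signal – Kinase-Glo luminescence, ATP depletion format · Controls – DMSO-only wells as low control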
CHOP inhibitor: inhibitors of CHOP induction in ER stress response; CHO-K1 CHOP-promoter luciferase, tunicamycin-induced, 15-18 h; inhibition, % at 10 µM; 3.8% of 220,000 active; AID 2732;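 active = compounds that reduced the stress-induced luciferase reporter signal by more than about 70% of percent inhibition, limit read from the data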;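 note: 0% = tunicamycin plus vehicle and 100% = wells without tunicamycin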
An asterisk follows results filed as active. Compounds with a hit are over-represented: about 6.4% of the library has one in this group of screens.

For COc1cccc(/C=N/Nc2nccnc2Cl)c1O the results were EBV gp42 block -25, WT yeast gro inh 26, MPTP block 1, GRIN3A LBD mod -1, Tb MetRS inh -1 and CHOP inhibitor 74*.
For Cn1c(=O)c2[nH]c(-c3ccccc3Cl)c(O)c2n(C)c1=O the results were EBV gp42 block 65*, WT yeast gro inh 1, MPTP block 6, GRIN3A LBD mod 1, Tb MetRS inh 0 and CHOP inhibitor 24.
`CC(C)(CNC(=O)CC1C(=O)NCCN1Cc1cccc(F)c1)N1CCOCC1` (stereo not given) gave MPTP block -1, GRIN3A LBD mod -1 and Tb MetRS inh 0.
Screening COc1cccc(CNc2ncc(Br)cc2Br)c1O returned EBV gp42 block 15, WT yeast gro inh 9, MPTP block 2, GRIN3A LBD mod -8, Tb MetRS inh 0 and CHOP inhibitor 81*.
Screening Cc1cc(C)n(-c2ccc(C(=O)Nc3cccc(S(=O)(=O)N(C)C)c3)cc2)n1 returned EBV gp42 block -14, WT yeast gro inh -12, MPTP block 3, GRIN3A LBD mod 3, Tb MetRS inh 1 and CHOP inhibitor 58.
For CCOc1cc(S(=O)(=O)NCCN2CCOCC2)c(C)cc1C the results were EBV gp42 block -29, WT yeast gro inh 5, MPTP block 0, GRIN3A LBD mod 11*, Tb MetRS inh -1 and CHOP inhibitor -8.
O=C(c1cc(-c2ccc(Cl)cc2)n(-c2ccc(Cl)cc2)n1)N1CCOCC1 was read as EBV gp42 block 4, WT yeast gro inh 14, MPTP block -2, GRIN3A LBD mod -2, Tb MetRS inh 0 and CHOP inhibitor 73*.
CCOC(=O)/C=C(/C)N1N=C(c2ccc(OC)cc2)CC1c1cccc([N+](=O)[O-])c1 (stereo not given) was read as EBV gp42 block 1, WT yeast gro inh 0, MPTP block 1, GRIN3A LBD mod 6, Tb MetRS inh -1 and CHOP inhibitor -32.
O=C(CN1CCN(c2ccccn2)CC1)N(c1ccccc1)c1ccc2ccccc2c1 was read as EBV gp42 block 5, WT yeast gro inh 63*, MPTP block -5, GRIN3A LBD mod 1, Tb MetRS inh -1 and CHOP inhibitor 55.
COC(=O)/C=C1\N/C(=N/c2nc(C)c3cc(OC)ccc3n2)NC1=O was read as MPTP block 3, GRIN3A LBD mod -1 and Tb MetRS inh -1.
For Cc1nn(-c2ccccc2)c2c1C(c1ccc(Br)s1)C(C#N)=C(N)O2 (stereo not given) the results were EBV gp42 block 9, WT yeast gro inh 15, MPTP block 28, GRIN3A LBD mod 2, Tb MetRS inh 0 and CHOP inhibitor 65.
`CCc1nnc(NS(=O)(=O)c2ccc(N/C=C\C(=O)c3ccc4ccccc4c3)cc2)s1` gave EBV gp42 block 11, WT yeast gro inh -17, MPTP block 10, GRIN3A LBD mod 14*, Tb MetRS inh 1 and CHOP inhibitor 13.
Screening COc1cccc(NC(=O)C(=O)N/N=C/c2cc(C)n(-c3ccc(Cl)c(Cl)c3)c2C)c1 returned EBV gp42 block -6, WT yeast gro inh 29, MPTP block 2, GRIN3A LBD mod 1, Tb MetRS inh -2 and CHOP inhibitor 78*.
Screening Cc1ccc(C)n1-c1cccc(C(=O)O)c1 returned EBV gp42 block 17, WT yeast gro inh -1 and CHOP inhibitor 19.
COCCCNCCCCOc1ccc(OCc2ccccc2)cc1 was read as EBV gp42 block -6, WT yeast gro inh 31, MPTP block 3, GRIN3A LBD mod -1, Tb MetRS inh -1 and CHOP inhibitor 30.
For CCOC(=O)c1ccccc1NC(=S)N1CCC(C)CC1 the results were EBV gp42 block -5, WT yeast gro inh 7, MPTP block 0, GRIN3A LBD mod 0, Tb MetRS inh -1 and CHOP inhibitor 57.
Screening CCc1nnc(NC(=O)c2ccc(-c3ccccc3Cl)o2)s1 returned EBV gp42 block -4, WT yeast gro inh 1, MPTP block -3, GRIN3A LBD mod 0, Tb MetRS inh 0 and CHOP inhibitor 55.
Screening COc1ccccc1NC(=O)COc1ccc(CO)cc1Cl returned EBV gp42 block -13, WT yeast gro inh 0, MPTP block 1, GRIN3A LBD mod 11*, Tb MetRS inh -1 and CHOP inhibitor 38.
Screening COc1ccccc1CNC(=O)c1cc(C2CC2)nc2c1cnn2C(C)C returned MPTP block 0, GRIN3A LBD mod 2 and Tb MetRS inh 0.
For Nc1nc2ccccc2n1/N=C/c1ccc(-c2ccccc2)o1 the results were EBV gp42 block 1, WT yeast gro inh 35, MPTP block 6, GRIN3A LBD mod 30*, Tb MetRS inh -1 and CHOP inhibitor 48.
For COCc1nc(-c2ccc(-c3ccc(OC)cc3)nc2OC)no1 the results were EBV gp42 block -4, WT yeast gro inh -1, MPTP block -1, GRIN3A LBD mod 31*, Tb MetRS inh 0 and CHOP inhibitor 31.
Screening CC(C)CC(=O)NC(=S)Nc1ccc(NC(=O)c2ccco2)cc1 returned EBV gp42 block -1, WT yeast gro inh 3, MPTP block 1, GRIN3A LBD mod 19*, Tb MetRS inh 0 and CHOP inhibitor 12.
CN(Cc1ccccc1)C(=O)c1[nH]cnc1C(=O)Nc1ccc(Cl)cc1 was read as MPTP block 1, GRIN3A LBD mod -4 and Tb MetRS inh 0.
For COc1cc(NC(C)=O)c2ncccc2c1NC(C)=O the results were EBV gp42 block -20, MPTP block 0, GRIN3A LBD mod -4, Tb MetRS inh -1 and CHOP inhibitor -7.
CC1=C(C(=O)N(C)C)CC(CC(=O)NCCN2CCOCC2)C(=O)N1CCC1=CCCCC1 (stereo not given) was read as MPTP block -2 and Tb MetRS inh 0.
CCOc1ccc(CCNC(=O)C2CCCN(c3nnc(-n4cccc4)s3)C2)cc1OCC (stereo not given) was read as EBV gp42 block -8, WT yeast gro inh -24, MPTP block -2, GRIN3A LBD mod 39*, Tb MetRS inh -1 and CHOP inhibitor 60.
Fc1ccc(Oc2cc(N3CCOCC3)nc(-c3ccccc3)n2)c(F)c1 was read as EBV gp42 block 0, WT yeast gro inh 18, MPTP block 2, GRIN3A LBD mod -1, Tb MetRS inh -1 and CHOP inhibitor 87*.
For COCCn1c(SCC(=O)Nc2ccc(F)cc2)nc2c(oc3ccccc32)c1=O the results were EBV gp42 block -8, WT yeast gro inh -1, MPTP block 6, GRIN3A LBD mod 1, Tb MetRS inh 0 and CHOP inhibitor 84*.
For O=C1C(=Cc2ccccn2)CCc2ccccc21 the results were MPTP block 0 and Tb MetRS inh 0.
CCOc1ccccc1NC(=O)Cn1nnc(C(=O)NCCc2ccc(OC)c(OC)c2)c1N was read as EBV gp42 block -4, WT yeast gro inh -6, MPTP block 0, GRIN3A LBD mod -1, Tb MetRS inh 2 and CHOP inhibitor 8.
For COc1ccc(-c2cc(=O)[nH][nH]2)cc1OC the results were EBV gp42 block -14, WT yeast gro inh -31, MPTP block -1, GRIN3A LBD mod 13*, Tb MetRS inh -1 and CHOP inhibitor -6.
Screening CCN(CC)c1ccc(/C=N/NC(=S)NCc2ccco2)cc1 returned EBV gp42 block -7, WT yeast gro inh 67*, MPTP block 6, GRIN3A LBD mod -2, Tb MetRS inh 0 and CHOP inhibitor -8.
`COc1cc2c(cc1NC(=O)c1cccc([N+](=O)[O-])c1C)oc1ccccc12` gave EBV gp42 block 2, WT yeast gro inh -6, MPTP block 1, GRIN3A LBD mod 20*, Tb MetRS inh -1 and CHOP inhibitor 61.
